Test results taken from ChEMBL document CHEMBL3414559, “Novel C-4 heteroaryl 13-cis-retinamide Mnk/AR degrading agents inhibit cell proliferation and migration and induce apoptosis in human breast and prostate cancer cells and suppress growth of MDA-MB-231 human breast and CWR22Rv1 human prostate tumor xenografts in mice” (J Med Chem, 2015).
Calls of active or inactive are those of the source. The calls are words filed in the database; no cut-off is given here.

Assays:
[1] = test system: MDA-MB-231; experiment: Antitumor activity against human MDA-MB-231 cells xenografted in nude mouse assessed as increase in Bax protein expression at 20 mg/kg, ip dosed once daily for 5 days per week for 28 days by SDS-PAGE and Western blotting method
[2] = test system: LNCaP; experiment: Reduction in Mnk1 protein expression in human LNCAP cells at 0.6 uM to 20 uM after 24 hrs by SDS-PAGE and Western blotting method; type: functional, cell-based
Outline: (§1)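 LNCaP cells (RPMI 1640, 10% FBS) exposed 24 h to 0.6–20 μM, DMSO vehicle control; equal protein on SDS–PAGE, immunoblotted for fAR, Mnk1/2, peIF4E, cyclin D1 and cleaved PARP; β-actin reprobe for loading.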

[3] = test system: MDA-MB-231; experiment: Reduction in Mnk2 protein expression in human MDA-MB-231 cells at 0.63 uM to 20 uM after 24 hrs by SDS-PAGE and Western blotting method; type: functional, cell-based
Outline: (§2)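 Breast cancer cells in RPMI 1640 with 10% FBS treated 24 h at indicated concentrations, DMSO vehicle control; equal protein loaded on SDS–PAGE and immunoblotted for Mnk1, Mnk2, peIF4E, eIF4E and cleaved PARP; blots reprobed for GAPDH as loading control.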

[4] = test system: MDA-MB-468; experiment: Growth inhibition of human MDA-MB-468 cells by MTT assay; type: functional
Outline: (§3)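 Cells grown in RPMI 1640 with 10% FBS, plated at 2500 cells/well, treated across a dose range; growth read by MTT. GI50 taken from dose–response curves by nonlinear regression, at least three independent experiments.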

[5] = Growth inhibition of human CWR22Rv1 cells by MTT assay; type: functional, CWR22R; conditions: 22Rv1
Outline: as §3

[6] = test system: MDA-MB-468; experiment: Effect on total eIF4E protein expression in human MDA-MB-468 cells at 0.63 uM to 20 uM after 24 hrs by SDS-PAGE and Western blotting method; type: functional, cell-based
Outline: as §2

[7] = test system: MDA-MB-468; experiment: Reduction in Mnk2 protein expression in human MDA-MB-468 cells at 0.63 uM to 20 uM after 24 hrs by SDS-PAGE and Western blotting method; type: functional, cell-based
Outline: as §2

[8] = test system: Mus musculus; experiment: Toxicity in human MDA-MB-231 cells xenografted athymic nude mouse assessed as induction of toxic signs at 20 mg/kg, ip dosed once daily for 5 days per week for 28 days; conditions: in vivo
[9] = test system: MDA-MB-231; experiment: Antitumor activity against human MDA-MB-231 cells xenografted in nude mouse assessed as increase in Bad protein expression at 20 mg/kg, ip dosed once daily for 5 days per week for 28 days by SDS-PAGE and Western blotting method
[10] = test system: MCF7; experiment: Reduction in peIF4E protein expression in human MCF7 cells at 0.63 uM to 20 uM after 24 hrs by SDS-PAGE and Western blotting method; type: functional, cell-based
Outline: (§4)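 MCF-7, MDA-MB-231 and MDA-MB-468 cells, kept in RPMI 1640 with 10% FBS, were exposed for 24 h to a range of concentrations, with DMSO vehicle controls. Equal protein from lysates was separated by SDS–PAGE and probed for Mnk1, Mnk2, peIF4E, eIF4E and cPARP. GAPDH reprobing served as loading control.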

[11] = test system: MCF7; experiment: Reduction in Mnk2 protein expression in human MCF7 cells at 0.63 uM to 20 uM after 24 hrs by SDS-PAGE and Western blotting method; type: functional, cell-based
Outline: as §2

[12] = test system: LNCaP; experiment: Induction of apoptosis in human LNCAP cells assessed as increase in c-PARP formation at 0.6 uM to 20 uM after 24 hrs by SDS-PAGE and Western blotting method; type: functional, cell-based
Outline: as §1

[13] = Growth inhibition of human PC3 cells by MTT assay; type: functional; conditions: PC-3
Outline: as §3

[14] = test system: MDA-MB-231; experiment: Antitumor activity against human MDA-MB-231 cells xenografted in SCID mouse assessed as inhibition of tumor growth at 20 mg/kg, ip dosed once daily for 5 days per week for 28 days; type: functional; conditions: MDA-MB-231, ip, in the assay text read “athymic nude mouse” for “SCID mouse”, route intraperitoneal, read-out: TGI
Outline: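 Athymic nude female mice with subcutaneous MDA-MB-231 tumors (10 × 10⁶ cells; ~100 mm³ at randomization, n = 6/group) dosed ip once daily, 5 days/week for 28 days, in 40% β-cyclodextrin/ddH₂O; vehicle controls. %T/C computed as median tumor volume treated vs control at day 28 × 100. Body weight monitored.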

[15] = test system: LNCaP; experiment: Growth inhibition of human LNCAP cells by MTT assay; type: functional
Outline: as §3

[16] = test system: LNCaP; experiment: Reduction in Mnk2 protein expression in human LNCAP cells at 0.6 uM to 20 uM after 24 hrs by SDS-PAGE and Western blotting method; type: functional, cell-based
Outline: as §1

[17] = test system: MDA-MB-231; experiment: Induction of apoptosis in human MDA-MB-231 cells assessed as increase in c-PARP formation at 0.63 uM to 20 uM after 24 hrs by SDS-PAGE and Western blotting method; type: functional, cell-based
Outline: as §2

[18] = test system: MCF7; experiment: Reduction in Mnk1 protein expression in human MCF7 cells at 0.63 uM to 20 uM after 24 hrs by SDS-PAGE and Western blotting method; type: functional, cell-based
Outline: as §2

[19] = test system: MDA-MB-231; experiment: Antitumor activity against human MDA-MB-231 cells xenografted in nude mouse assessed as reduction in Mnk1/2 protein expression at 20 mg/kg, ip dosed once daily for 5 days per week for 28 days by SDS-PAGE and Western blotting method
[20] = test system: Mus musculus; experiment: Toxicity in human MDA-MB-231 cells xenografted athymic nude mouse assessed as effect on body weight at 20 mg/kg, ip dosed once daily for 5 days per week for 28 days; conditions: in vivo
[21] = test system: MDA-MB-231; experiment: Reduction in Mnk1 protein expression in human MDA-MB-231 cells at 0.63 uM to 20 uM after 24 hrs by SDS-PAGE and Western blotting method; type: functional, cell-based
Outline: as §2

[22] = test system: LNCaP; experiment: Effect on total eIF4E protein expression in human LNCAP cells at 0.6 uM to 20 uM after 24 hrs by SDS-PAGE and Western blotting method; type: functional, cell-based
[23] = test system: MDA-MB-231; experiment: Growth inhibition of human MDA-MB-231 cells by MTT assay; type: functional
Outline: as §3

[24] = test system: MCF7; experiment: Effect on total eIF4E protein expression in human MCF7 cells at 0.63 uM to 20 uM after 24 hrs by SDS-PAGE and Western blotting method; type: functional, cell-based
Outline: as §2

[25] = test system: MDA-MB-468; experiment: Reduction in peIF4E protein expression in human MDA-MB-468 cells at 0.63 uM to 20 uM after 24 hrs by SDS-PAGE and Western blotting method; type: functional, cell-based
Outline: as §4

Structure (SMILES)	Activity [1]	inhibition [2]	inhibition [3]	GI50 [4]	GI50 [5]	Activity [6]	inhibition [7]	Activity [8]	Activity [9]	inhibition [10]	inhibition [11]	Activity [12]	GI50 [13]	inhibition in vivo at 20 mg/kg [14]	GI50 [15]	inhibition [16]	Activity [17]	inhibition [18]	Activity [19]	Activity [20]	further results
CC1=C(/C=C/C(C)=C/C=C/C(C)=C\C(=O)Nc2cccc(F)c2)C(C)(C)CCC1n1ccnc1 (stereo not given)	Active	Dose-dependent effect	Dose-dependent effect	6760 nM	2040 nM	inactive	Dose-dependent effect	Non-toxic	Active	Dose-dependent effect	Dose-dependent effect	Active	5620 nM	85.4%	2690 nM	Dose-dependent effect	Dose-dependent effect	Dose-dependent effect	Active	Non-toxic	inhibition [21]: Dose-dependent effect; Activity [22]: inactive; GI50 [23]: 8510 nM; Activity [24]: inactive; inhibition [25]: Dose-dependent effect
CC1=C(/C=C/C(C)=C/C=C/C(C)=C\C(=O)NCc2ccc(O)cc2)C(C)(C)CCC1n1ccnc1 (stereo not given)	Active	Dose-dependent effect	Dose-dependent effect	2700 nM	1860 nM	inactive	Dose-dependent effect	Non-toxic	Active	Dose-dependent effect	Dose-dependent effect	Active	3540 nM	85.4%	1690 nM	Dose-dependent effect	Dose-dependent effect	Dose-dependent effect	Active	Non-toxic	inhibition [21]: Dose-dependent effect; Activity [22]: inactive; GI50 [23]: 2230 nM; Activity [24]: inactive; inhibition [25]: Dose-dependent effect
